Measurements: ChEMBL document CHEMBL5316280, “Development of N-(1-Adamantyl)benzamides as Novel Anti-Inflammatory Multitarget Agents Acting as Dual Modulators of the Cannabinoid CB2 Receptor and Fatty Acid Amide Hydrolase” (J Med Chem, 2023)
pEC50: −log10 of the molar value. Active and inactive are the calls of the source. No cut-off for these calls is given here.

Columns and labels:
THP-1 [1] = assay: Antiinflammatory activity in LPS-activated human THP-1 macrophages assessed as increase in IL-4 level incubated for 24 hrs by ELISA based qRT-PCR analysis; format: functional, cell-based
Procedure, shortened: (§1)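 THP-1 cells were seeded at 1 x 10⁵ cells/ml for 48 h. For macrophages, cells were differentiated with 0.01 µM PMA for 48 h; monocytes received no PMA. Cells were then given 24 h with or without 10 µg/ml LPS, plus ligands alone or with the CB2R inverse agonist JTE907 (10 µM). Cytokines were measured in 5 µL supernatant (from 1 x 10⁴ cells) by ProQuantum immunoassay, read as pg/ml from kit titration curves; n=3.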

THP-1 [2] = assay: Antiinflammatory activity in human THP-1 monocytes assessed as decrease in TNFalpha level incubated for 24 hrs in presence of […] by ELISA based qRT-PCR analysis; format: functional, cell-based; procedure, shortened: as §1
THP-1 [3] = assay: Antiinflammatory activity in human THP-1 macrophages assessed as decrease in IFNgamma level incubated for 24 hrs by ELISA based qRT-PCR analysis; format: functional, cell-based; procedure, shortened: as §1
THP-1 [4] = assay: Antiinflammatory activity in human THP-1 monocytes assessed as increase in IL-4 level incubated for 24 hrs by ELISA based qRT-PCR analysis; format: functional, cell-based; procedure, shortened: as §1
THP-1 [5] = assay: Antiinflammatory activity in human THP-1 macrophages assessed as decrease in IL-1beta level incubated for 24 hrs by ELISA based qRT-PCR analysis; format: functional, cell-based; procedure, shortened: as §1
[6] = target: Cannabinoid receptor 2 (Mus musculus) (UniProt P47936); assay: Agonist activity at mouse CB2 receptor transfected in CHO-K1 cells assessed as beta2-arrestin recruitment incubated for 90 mins by luminescence based assay relative to control; format: functional, cell-based
Sequence of Cannabinoid receptor 2 (Mus musculus) (P47936 whole entry): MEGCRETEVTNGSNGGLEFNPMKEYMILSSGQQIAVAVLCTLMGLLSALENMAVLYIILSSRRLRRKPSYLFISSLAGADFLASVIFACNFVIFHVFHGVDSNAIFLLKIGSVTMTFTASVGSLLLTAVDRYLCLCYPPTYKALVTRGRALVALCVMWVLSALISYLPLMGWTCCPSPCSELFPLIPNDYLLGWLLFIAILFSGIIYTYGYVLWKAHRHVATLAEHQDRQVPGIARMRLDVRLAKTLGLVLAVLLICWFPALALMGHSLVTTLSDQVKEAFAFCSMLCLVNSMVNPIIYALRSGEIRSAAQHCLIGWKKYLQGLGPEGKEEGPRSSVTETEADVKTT
Procedure, shortened: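 PathHunter eXpress kit using mouse CB2 receptor in CHO-K1 cells. Cells were seeded 48 h before the assay in kit medium. Compounds in cell plating reagent were incubated 90 min at 37 °C, 5% CO2. Working detection solution was then added for 60 min at room temperature to read β-arrestin recruitment.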

Cannabinoid receptor 1 [7] = target: T1, Cannabinoid receptor 1 (Homo sapiens, UniProt P21554); assay: Agonist activity at human CB1 receptor in CHO cells incubated for 15 mins by plate reader analysis
T1 sequence (P21554 whole entry): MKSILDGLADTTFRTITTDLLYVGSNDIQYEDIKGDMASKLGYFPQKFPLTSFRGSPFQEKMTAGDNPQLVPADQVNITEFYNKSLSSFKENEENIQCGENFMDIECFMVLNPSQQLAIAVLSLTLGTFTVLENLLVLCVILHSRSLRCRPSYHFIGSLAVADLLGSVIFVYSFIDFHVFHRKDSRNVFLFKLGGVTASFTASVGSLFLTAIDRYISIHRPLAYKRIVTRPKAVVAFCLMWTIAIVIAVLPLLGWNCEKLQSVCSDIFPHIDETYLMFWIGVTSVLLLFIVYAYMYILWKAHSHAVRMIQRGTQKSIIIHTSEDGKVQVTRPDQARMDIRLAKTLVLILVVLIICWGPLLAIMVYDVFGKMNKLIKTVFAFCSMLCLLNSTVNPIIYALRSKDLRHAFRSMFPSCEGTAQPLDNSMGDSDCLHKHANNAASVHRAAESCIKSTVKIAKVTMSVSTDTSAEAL

THP-1 [8] = assay: Antiinflammatory activity in human THP-1 macrophages assessed as decrease in TNFalpha level incubated for 24 hrs by ELISA based qRT-PCR analysis; format: functional, cell-based; procedure, shortened: as §1
THP-1 [9] = assay: Antiinflammatory activity in human THP-1 monocytes assessed as decrease in IL-1beta level incubated for 24 hrs in presence of […] by ELISA based qRT-PCR analysis; format: functional, cell-based; procedure, shortened: as §1
Cannabinoid receptor 2 = Cannabinoid receptor 2 (Homo sapiens, UniProt P34972); assay: Agonist activity at human CB2 receptor overexpressed in CHO-K1 cells assessed as cAMP level incubated for 30 mins by luminescence based assay; format: functional, cell-based
Sequence of Cannabinoid receptor 2 (P34972 whole entry): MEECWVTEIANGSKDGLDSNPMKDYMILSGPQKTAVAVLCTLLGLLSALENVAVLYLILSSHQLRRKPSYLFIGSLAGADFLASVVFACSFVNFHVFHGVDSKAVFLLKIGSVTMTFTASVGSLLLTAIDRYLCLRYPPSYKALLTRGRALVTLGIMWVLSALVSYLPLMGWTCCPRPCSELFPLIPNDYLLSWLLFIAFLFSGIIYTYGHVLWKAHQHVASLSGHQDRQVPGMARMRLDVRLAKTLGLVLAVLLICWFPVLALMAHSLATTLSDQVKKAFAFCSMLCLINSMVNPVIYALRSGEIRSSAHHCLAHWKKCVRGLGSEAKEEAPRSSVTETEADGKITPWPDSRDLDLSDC
Procedure, shortened: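 CHO-K1 cells overexpressing human CB2R were plated at 30 000 cells/well and held overnight at 37 °C, 5% CO2. Test samples were added as dose–response solutions with NKH-477 to stimulate adenylate cyclase, then incubated 30 min at 37 °C. cAMP was detected by luminescence after cell lysis. Values were normalized to NKH-477 alone as 100% response. Three independent experiments were run in triplicate.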

THP-1 [10] = assay: Antiinflammatory activity in human THP-1 monocytes assessed as decrease in IFNgamma level incubated for 24 hrs in presence of […] by ELISA based qRT-PCR analysis; format: functional, cell-based; procedure, shortened: as §1
THP-1 [11] = assay: Antiinflammatory activity in human THP-1 macrophages assessed as increase in IL-4 level incubated for 24 hrs in presence of […] by ELISA based qRT-PCR analysis; format: functional, cell-based; procedure, shortened: as §1
THP-1 [12] = assay: Antiinflammatory activity in LPS-activated human THP-1 macrophages assessed as increase in IL-10 level incubated for 24 hrs by ELISA based qRT-PCR analysis; format: functional, cell-based; procedure, shortened: as §1
THP-1 [13] = assay: Antiinflammatory activity in human THP-1 macrophages assessed as increase in IL-10 level incubated for 24 hrs in presence of […] by ELISA based qRT-PCR analysis; format: functional, cell-based; procedure, shortened: as §1
Cannabinoid receptor 1 [14] = target: T1, Cannabinoid receptor 1; assay: […] human CB1 receptor in CHO cells incubated for 15 mins by plate reader analysis relative to control; format: cell-based
Procedure, shortened: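 CHO-CB1 C3 cells (human CB1) were seeded at 8000 cells/well in medium with dialyzed FBS and preincubated 15 min at 37 °C. Compounds or the CP55940 control were added for 15 min at 37 °C, then forskolin 10 µM for 5 min. cAMP was read by HTRF after 1 h at room temperature (λex 320 nm, λem 620-665 nm).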

THP-1 [15] = assay: Antiinflammatory activity in human THP-1 macrophages assessed as decrease in IL-1beta level incubated for 24 hrs in presence of […] by ELISA based qRT-PCR analysis; format: functional, cell-based; procedure, shortened: as §1
THP-1 [16] = assay: Antiinflammatory activity in human THP-1 macrophages assessed as decrease in TNFalpha level incubated for 24 hrs in presence of […] by ELISA based qRT-PCR analysis; format: functional, cell-based; procedure, shortened: as §1
THP-1 [17] = assay: Antiinflammatory activity in LPS-activated human THP-1 monocytes assessed as decrease in IL-6 level incubated for 24 hrs by ELISA based qRT-PCR analysis; format: functional, cell-based; procedure, shortened: as §1

Compound	Activity (THP-1 [1])	Activity (THP-1 [2])	Activity (THP-1 [3])	Activity (THP-1 [4])	Activity (THP-1 [5])	Emax [6]	pEC50 (Cannabinoid receptor 1 [7])	Activity (THP-1 [8])	Activity (THP-1 [9])	pEC50 (Cannabinoid receptor 2)	Activity (THP-1 [10])	Activity (THP-1 [11])	Activity (THP-1 [12])	Activity (THP-1 [13])	Emax (Cannabinoid receptor 1 [14])	Activity (THP-1 [15])	Activity (THP-1 [16])	Activity (THP-1 [17])
O=C(NC12CC3CC(CC(C3)C1)C2)c1ccccc1OCc1ccccc1	inactive	inactive	Active	Active	Active	12.6%	6.31	Active	inactive	6.91	inactive	inactive	inactive	inactive	100%	inactive	inactive	–
O=C(NC12CC3CC(CC(C3)C1)C2)c1ccccc1OCC1CCCCC1	–	inactive	Active	Active	Active	5.5%	6.60	Active	inactive	6.55	inactive	inactive	–	inactive	75%	inactive	inactive	inactive
CCCCCOc1ccccc1C(=O)NC12CC3CC(CC(C3)C1)C2	–	inactive	Active	Active	Active	34.5%	6.98	Active	inactive	7.06	inactive	inactive	–	inactive	100%	inactive	inactive	–
